Assay results from ChEMBL document CHEMBL1158533, “Pyrazolylthiazole as DeltaF508-cystic fibrosis transmembrane conductance regulator correctors with improved hydrophilicity compared to bithiazoles” (J Med Chem, 2010).

How the values were obtained:
[1] = biological target: Cystic fibrosis transmembrane conductance regulator (Homo sapiens, UniProt P13569); experiment: Binding affinity to human CFTR F508 deletion mutant expressed in FRT cells assessed as increase in iodine influx after 16 to 20 hrs by fluorescence assay; assay type: cell-based
Chain of Cystic fibrosis transmembrane conductance regulator (P13569 whole entry, looked up): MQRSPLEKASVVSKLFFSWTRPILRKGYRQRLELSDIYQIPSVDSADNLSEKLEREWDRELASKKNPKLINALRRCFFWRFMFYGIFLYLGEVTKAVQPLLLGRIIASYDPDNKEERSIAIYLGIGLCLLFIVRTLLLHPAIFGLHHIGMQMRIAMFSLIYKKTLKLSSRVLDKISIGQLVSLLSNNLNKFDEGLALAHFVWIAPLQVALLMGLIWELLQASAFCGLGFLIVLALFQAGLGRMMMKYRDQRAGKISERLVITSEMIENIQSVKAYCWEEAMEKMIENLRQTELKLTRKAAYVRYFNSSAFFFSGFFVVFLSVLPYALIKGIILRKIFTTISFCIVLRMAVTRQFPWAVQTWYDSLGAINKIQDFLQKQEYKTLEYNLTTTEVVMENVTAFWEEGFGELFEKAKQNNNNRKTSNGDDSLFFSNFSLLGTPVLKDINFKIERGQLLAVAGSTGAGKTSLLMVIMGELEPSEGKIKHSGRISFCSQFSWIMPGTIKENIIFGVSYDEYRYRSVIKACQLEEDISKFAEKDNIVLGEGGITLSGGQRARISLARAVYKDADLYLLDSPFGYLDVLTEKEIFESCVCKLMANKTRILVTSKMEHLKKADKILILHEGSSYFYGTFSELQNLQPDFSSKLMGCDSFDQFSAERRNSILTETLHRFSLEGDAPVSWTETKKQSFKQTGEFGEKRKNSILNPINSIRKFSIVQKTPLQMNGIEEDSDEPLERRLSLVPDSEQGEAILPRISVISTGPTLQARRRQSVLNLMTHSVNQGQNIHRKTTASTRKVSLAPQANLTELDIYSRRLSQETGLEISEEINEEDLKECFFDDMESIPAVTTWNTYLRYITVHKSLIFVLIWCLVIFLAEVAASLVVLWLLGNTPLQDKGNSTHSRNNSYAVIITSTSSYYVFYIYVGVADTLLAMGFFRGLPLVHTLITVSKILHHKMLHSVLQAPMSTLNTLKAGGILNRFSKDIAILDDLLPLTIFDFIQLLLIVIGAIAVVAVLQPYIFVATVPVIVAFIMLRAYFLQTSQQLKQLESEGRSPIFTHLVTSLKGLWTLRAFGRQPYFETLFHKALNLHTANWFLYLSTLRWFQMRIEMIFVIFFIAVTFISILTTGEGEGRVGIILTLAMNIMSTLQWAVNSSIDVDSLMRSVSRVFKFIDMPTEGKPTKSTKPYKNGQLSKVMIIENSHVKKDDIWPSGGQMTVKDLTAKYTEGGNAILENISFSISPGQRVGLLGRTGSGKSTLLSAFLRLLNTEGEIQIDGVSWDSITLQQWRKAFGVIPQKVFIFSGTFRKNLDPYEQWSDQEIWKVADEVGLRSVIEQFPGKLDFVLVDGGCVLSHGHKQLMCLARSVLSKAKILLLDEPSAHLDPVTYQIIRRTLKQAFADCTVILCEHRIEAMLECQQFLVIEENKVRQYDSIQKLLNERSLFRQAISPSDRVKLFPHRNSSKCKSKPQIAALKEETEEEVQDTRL
Summary of the method: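 FRT cells stably coexpressing human ΔF508-CFTR and halide sensor YFP-H148Q/I152L, grown 24 h at 37 °C, then incubated 16–20 h with test compound. Washed in PBS, then 20 min in PBS with forskolin (20 μM) and genistein (50 μM). Fluorescence (ex 500, em 535 nm) recorded 2 s baseline, then 12 s after I⁻-substituted PBS addition; initial I⁻ influx rate from exponential regression; EC50 and Vmax from concentration dependence.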

[2] = Octanol-water partition coefficient, log P by reverse-phase HPLC analysis; assay type: physicochemical
Summary of the method: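 logP derived from reverse-phase HPLC capacity factor: logk from measured retention time, converted via a calibration curve of standards with known logP versus their logk values.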

EC50 [1] [nM] | logP [2] | SMILES
300 | – | COc1ccc(Cl)cc1Nc1nc2c(s1)CCCc1nc(NC(=O)C(C)(C)C)sc1-2
3400 | 5.52 | COc1ccc(NC(=O)c2cc(-c3sc(NC(=O)C(C)(C)C)nc3C)n(-c3ccc(Br)cc3)n2)cc1
700 | – | COc1ccc(Cl)cc1Nc1nc(-c2sc(NC(=O)C(C)(C)C)nc2C)cs1
8500 | – | CCOC(=O)c1cc(-c2sc(NC(=O)C(C)(C)C)nc2C)nn1Cc1ccccc1
